The values that follow come from ChEMBL document CHEMBL1148479, “Antineoplastic agents. 520. Isolation and structure of irciniastatins A and B from the Indo-Pacific marine sponge Ircinia ramosa” (2004).

Usually GI50 stands for the concentration that inhibits growth by half. Low values mean more potent growth inhibition, high ones less potent growth inhibition. The term MIC denotes the lowest concentration found to suppress growth.

Values after ≈ are worked out from the molar mass of the structure shown. Some results are limits rather than exact numbers.

Holding throughout (type): functional
For one assay, the system named is BXPC-3. Put plainly: Compound was tested for cancer cell line growth inhibition against human pancreas (BXPC-3) cell line. In a few lines: (§1)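 NCI sulforhodamine B protocol. Cells in 5% fetal bovine serum/RPMI1640 are seeded in 96-well plates and incubated 24 h, then exposed to serial compound dilutions for 48 h. Cells are fixed with trichloroacetic acid, stained with SRB and read by microplate reader. GI50 is the concentration giving a 50% reduction in net protein increase, calculated from optical density.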

A further assay relates to Cryptococcus neoformans. Put plainly: Compound was tested for minimum inhibitory concentration against Cryptococcus neoformans ATCC 90112. A digest of the protocol: (§2)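 Standard broth microdilution susceptibility method. The fungal test follows the M27-A yeast reference standard. MIC is the lowest concentration that inhibits all visible growth of the organism (optically clear wells).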

A further assay deals with DU-145. Put plainly: Compound was tested for cancer cell line growth inhibition against human prostate (DU-145) cell line. A digest of the protocol:
as §1

The subject of the next assay is HUVEC. Put plainly: Compound was tested for cancer cell line growth inhibition against human umbilical vein endothelial cells.
In the next assay the test system is KM-20L2. Put plainly: Compound was tested for cancer cell line growth inhibition against human colon (KM20L2) cell line. A digest of the protocol: as §1
The test system of the next assay is MCF7. Put plainly: Compound was tested for cancer cell line growth inhibition against human breast (MCF-7) cell line. A digest of the protocol:
as §1

In a further assay the test system is NCI-H460. Put plainly: Compound was tested for cancer cell line growth inhibition against lung cancer cells (NCI-H460). The following applies: Homo sapiens. A digest of the protocol: as §1
Another assay has as its system Neisseria gonorrhoeae. Put plainly: Compound was tested for minimum inhibitory concentration against Neisseria gonorrhoeae ATCC 49226. In a few lines: as §2
The next assay has as its system P388. Put plainly: Compound was tested for cancer cell line growth inhibition against murine P388 leukemia cell line. The following applies: Mus musculus. In a few lines:
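Murine P388 leukemia cells are grown in 10% horse serum/Fisher medium for 24 h, then incubated 48 h with serial compound dilutions. Cells are counted on a particle counter, and ED50 for growth inhibition is calculated from the counts.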

For a further assay, the system named is SF-268. Put plainly: Compound was tested for cancer cell line growth inhibition against human central nervous system (SF268) cell line. A digest of the protocol: as §1

For the compound `C=C(C)CC(OC)[C@H](O)C(=O)N[C@@H](OC)[C@@H]1C[C@@H](O)C(C)(C)[C@@H](C[C@H](O)[C@@H](C)[C@H]2Cc3c(C)c(O)cc(O)c3C(=O)O2)O1` (stereo not given in full) [IRCINIASTATIN A], the 50% growth inhibitory concentration (GI50) in the assay on BXPC-3 is 0.5 ng/mL (≈ 0.82 nM); with DU-145, 1.6 ng/mL (≈ 2.62 nM); with HUVEC, less than 0.5 ng/mL; in the assay on KM-20L2 it was 2.1 ng/mL (≈ 3.44 nM); in the assay with MCF7 it was 0.66 ng/mL (≈ 1.08 nM); in the assay with NCI-H460, 0.73 ng/mL (≈ 1.2 nM). The 50% growth inhibitory concentration (GI50) with P388 is 6 ng/mL (≈ 9.84 nM); with SF-268, 1.2 ng/mL (≈ 1.97 nM). Moreover, the minimum inhibitory concentration (MIC) was 16000 ng/mL (≈ 26200 nM) against Cryptococcus neoformans and 64000 ng/mL (≈ 105000 nM) against Neisseria gonorrhoeae.
